The test system of experiment [1] is Canis familiaris. Put plainly: Tested in vivo for change in maximal arterial pressure (MAP) in dog after intravenous dose of 30 (ug/kg)/min.
Experiment [2] deals with Canis familiaris. Nature of the experiment: Tested in vivo for change in heart rate(HR) in dog after intravenous dose of 3 mg/kg. Format: functional, Canis lupus familiaris.
Experiment [3] addresses Dopamine receptor. Put plainly: Tested in vitro for dopamine agonist activity in rabbit ear artery after at a dose of 3 mg/kg. The class given is functional, Oryctolagus cuniculus. The procedure, abridged:
(§1)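 Isolated perfused rabbit ear artery preparation, used to assess activation of presynaptic dopamine receptors.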

The test system of experiment [4] is Canis familiaris. Put plainly: Tested in vivo for change in maximal arterial pressure (MAP) in dog after intravenous dose of 30 mg/kg. The class given is functional, Canis lupus familiaris, Artery.
Experiment [5] deals with Canis familiaris. Nature of the experiment: Tested in vivo for change in heart rate (HR) in dog after intravenous dose of 30 ug/kg. The class given is functional, Canis lupus familiaris.
For experiment [6], the system named is Canis familiaris. Nature of the experiment: Tested in vivo for change in maximal arterial pressure (MAP) in dog after intravenous dose of 30 ug/kg. The class given is functional, Canis lupus familiaris, Artery. The procedure, abridged: (§2)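 Mean arterial blood pressure was recorded in dogs (N = 2) given the hydrobromide salt by intravenous infusion, dosed as (μg/kg)/min. Values are percent change from the control reading taken just before infusion. The minimum change counted as significant (p < 0.05) was ±5.2%.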

The test system of experiment [7] is Canis familiaris. Nature of the experiment: Tested in vivo for change in maximal arterial pressure (MAP) in dog after intravenous dose of 3 ug/kg. Format: functional, Canis lupus familiaris, Artery. The procedure, abridged: as §2
The target of experiment [8] is Dopamine receptor. Put plainly: Tested in vitro for dopamine agonist activity in rabbit ear artery after at a dose of 3 ug/kg. The class given is functional, tissue-based, Oryctolagus cuniculus. The essentials: as §1
Experiment [9] has as its system Canis familiaris. Put plainly: Tested in vivo for change in heart rate (HR) in dog after intravenous dose of 300 ug/kg. Format: functional, Canis lupus familiaris.
Experiment [10] relates to Canis familiaris. Nature of the experiment: Tested in vivo for change in maximal arterial pressure (MAP) in dog after intravenous dose of 300 ug/kg. The class given is functional, Canis lupus familiaris, Artery. The procedure, abridged:
as §2

Experiment [11] has as its system Canis familiaris. Put plainly: Tested in vivo for change in heart rate (HR) in dog after intravenous dose of 3 ug/kg. Format: functional, Canis lupus familiaris.
Experiment [12] has as its target Dopamine receptor. Nature of the experiment: Tested in vitro for dopamine agonist activity in rabbit ear artery after at a dose of 0.3 mg/kg. The class given is functional, Oryctolagus cuniculus. On the set-up: dose 0.3 mg/kg.
For experiment [13], the system named is Canis familiaris. Put plainly: Tested in vivo for change in heart rate (HR) in dog after intravenous dose of 30 (ug/kg)/min.

Usually EC50 stands for the midpoint of the concentration-response curve. Low readings indicate a more potent agent, high ones a less potent agent.

Structures are written as SMILES.

In the case of `CCCN(CCC)CCc1ccc(O)c(O)c1`, the Change is on record as -21.9% in experiment [1], 1.5% in experiment [2] and -17.7% in [4]. Further, the EC50 in [3] is reported as 80 nM.
With `NCCc1ccc(O)c2c1CC(=O)N2`, the Change in experiment [5] was -2.9%; in [6], -16.1%; in [7], -10.6%; in experiment [9], -15.8%; in [10] it was 62.6%; in experiment [11] it was -2.9%. Moreover, in [8], the EC50 is given as 116 nM.
The compound `C=CCN1CCc2c(cc(O)c(O)c2Cl)C(c2ccc(O)cc2)C1` (stereo unspecified) returned an EC50 in experiment [12] of 122 nM. In other words, the sub-micromolar range.
Regarding `CCCN(CCC)CCc1ccc(O)c2c1CC(=O)N2` [SKF-89124A], the Change in experiment [1] is 28.4%; in [13], -6.9%; in experiment [4] it was 28.4%. In addition, in experiment [12], the EC50 is 1.8 nM.
